In assay [1] the test system is Trichophyton mentagrophytes. The experiment in a line: Antifungal activity against Trichophyton mentagrophytes. It is filed as functional, organism-based.
The next assay deals with P388. The experiment in a line: Cytotoxicity against mouse P388 cells. It is filed as functional, cell-based.
The test system of the next assay is Herpesviridae sp. The experiment in a line: Antiviral activity against Herpesvirus. Type of assay: functional. The method, boiled down: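 Disk-based antiviral test, sample loaded at 132 μg per disk onto herpes-virus-infected cell wells; read-out is percent virus inhibition, with cytotoxicity scored across the whole well.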
For the next assay, the system named is Candida albicans. The experiment in a line: Antifungal activity against Candida albicans. It is filed as functional, organism-based.
The subject of assay [2] is Bacillus subtilis. The experiment in a line: Antibacterial activity against Bacillus subtilis at 96 ug. Type of assay: functional. The note with it: read-out: IZ.
Assay [3] has as its system Bacillus subtilis. The experiment in a line: Antibacterial activity against Bacillus subtilis at 156 ug. It is filed as functional. The note with it: read-out: IZ.
For assay [4], the system named is Bacillus subtilis. The experiment in a line: Antibacterial activity against Bacillus subtilis at 150 ug. The note with it: read-out: IZ. It is filed as functional.
A further assay concerns Enterovirus C. The experiment in a line: Antiviral activity against Poliovirus. It is filed as functional. The method, boiled down: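 Disk assay at 132 μg per disk, scored as percent virus inhibition, with cytotoxicity assessed across the whole well.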
Another assay relates to Escherichia coli. The experiment in a line: Antibacterial activity against Escherichia coli. Type of assay: functional, organism-based.
The subject of assay [5] is Bacillus subtilis. The experiment in a line: Antibacterial activity against Bacillus subtilis. Type of assay: functional, organism-based.

Calls of active or inactive are those of the source. No cut-off for these calls is given here.

The IC50 is the point on the concentration scale where inhibition reaches its midpoint. Read a high IC50 as a need for much substance. Regarding `Cc1cc([C@H]2[C@@H](C(C)C)CC[C@@]2(C)CC(=O)O)c2c(c1Br)O[C@H](C)NC2=O`, the outcome (in [1]; in the assay with Herpesviridae sp.; in the assay with Candida albicans; in the assay on Enterovirus C; in the assay on Escherichia coli) was inactive. Besides, the IC50 in the assay on P388 stood at 74.2 µM. Also, the zone of inhibition at 96 µg/disc in the assay on Bacillus subtilis [2] worked out at 3 mm. The zone of inhibition at 156 µg/disc with Bacillus subtilis [3] is 3 mm. Further, the zone of inhibition at 150 µg/disc in the assay with Bacillus subtilis [4] was 3 mm.

`COC(=O)[C@]1(O)C(=O)c2c(O)cc(C)cc2[C@H]2[C@@H](C(C)C)CC[C@]21C`: the outcome (in [1]; in the assay on Herpesviridae sp.; with Candida albicans; with Enterovirus C; with Escherichia coli) was inactive.

For `COC(=O)[C@]1(O)C(=O)c2c(cc(C)c(Br)c2O)[C@H]2[C@@H](C(C)C)CC[C@]21C`, the outcome (in assay [1]; in the assay on Herpesviridae sp.; in the assay with Candida albicans; in the assay on Bacillus subtilis [5]; in the assay on Enterovirus C; in the assay with Escherichia coli) was inactive.

As to `Cc1c(Br)c(O)c2c(c1Br)[C@H]1[C@@H](C(C)C)CC[C@@]1(C)C(=O)C2=O` [4-BROMOHAMIGERAN B], the result (in [1]; with Herpesviridae sp.; in the assay with Candida albicans; with Enterovirus C; in the assay on Escherichia coli) was inactive. Moreover, the IC50 in the assay with P388 was determined as 13.9 µM.

As to `Cc1cc2c(c(O)c1Br)C(=O)C(=O)[C@]1(C)CC[C@H](C(C)C)[C@H]21` [HAMIGERAN B], the “inhibition (INH)” value in the assay on Herpesviridae sp. and in the assay with Enterovirus C was 100% throughout. The outcome in the assay with Candida albicans and in the assay with Escherichia coli was inactive.

In the case of `CC(=O)O[C@H]1C(=O)C(=O)c2c(cc(C)c(Br)c2O)[C@H]2[C@@H](C(C)C)CC[C@@]12C` [HAMIGERAN C], half-maximal inhibition in the assay on P388 (IC50) required 16 µM. The result in the assay on Herpesviridae sp., in the assay with Candida albicans, with Enterovirus C and in the assay with Escherichia coli was inactive. Moreover, in the assay with Bacillus subtilis [2], the zone of inhibition at 96 µg/disc was determined as 3 mm. Also, the zone of inhibition at 156 µg/disc with Bacillus subtilis [3] turned out to be 3 mm. In addition, in the assay with Bacillus subtilis [4], the zone of inhibition at 150 µg/disc amounted to 3 mm.

With `Cc1cc2c3c(c1Br)O[C@H](C)N=C3C(=O)C[C@]1(C)CC[C@H](C(C)C)[C@H]21` [HAMIGERAN D], in the assay with P388, the midpoint of inhibition, the IC50, lay at 8 µM. In addition, the outcome in the assay on Herpesviridae sp., in the assay on Candida albicans, in the assay with Enterovirus C and in the assay with Escherichia coli was inactive. Also, in the assay on Bacillus subtilis [2], the zone of inhibition at 96 µg/disc was 3 mm. In addition, the zone of inhibition at 156 µg/disc in the assay on Bacillus subtilis [3] was 3 mm. In addition, in the assay with Bacillus subtilis [4], the zone of inhibition at 150 µg/disc worked out at 3 mm.

On to `CCOC(=O)c1c([C@H]2[C@@H](C(C)C)CC[C@@]2(C)C(=O)OCC)cc(C)c(Br)c1OCC` [TRYETHYLHAMIGERAN E], for which the outcome (in assay [1]; with Herpesviridae sp.; in the assay on Candida albicans; in the assay on Bacillus subtilis [5]; in the assay with Enterovirus C; with Escherichia coli) was inactive. In the assay on P388, this compound came in with a half-inhibitory concentration (IC50) of 54.2 µM.
